Results: ChEMBL document CHEMBL4715736, “Identification of anticancer agents based on the thieno[2,3-b]pyridine and 1H-pyrazole molecular scaffolds” (2016)

Tests used:
Type in all cases: functional
Conditions in all cases: read-out: Activity
OVCAR-3 = assay: Growth inhibition of human OVCAR-3 cells assessed as cell growth at 10 uM incubated for 48 hrs by sulforhodamine B assay relative to control
Summary of the method: (§1)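 Run by the NCI Developmental Therapeutics Program as part of its 60-line human tumour panel. Each compound tested at a single 10 µM dose. Growth expressed as % relative to untreated control cells (100%).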

UO-31 = assay: Growth inhibition of human UO-31 cells assessed as cell growth at 10 uM incubated for 48 hrs by sulforhodamine B assay relative to control; summary of the method: as §1
OVCAR-4 = assay: Growth inhibition of human OVCAR-4 cells assessed as cell growth at 10 uM incubated for 48 hrs by sulforhodamine B assay relative to control; summary of the method: as §1
PC-3 = assay: Growth inhibition of human PC-3 cells assessed as cell growth at 10 uM incubated for 48 hrs by sulforhodamine B assay relative to control; summary of the method: as §1
SK-MEL-28 = assay: Growth inhibition of human SK-MEL-28 cells assessed as cell growth at 10 uM incubated for 48 hrs by sulforhodamine B assay relative to control; summary of the method: as §1
NCI-H460 = assay: Growth inhibition of human NCI-H460 cells assessed as cell growth at 10 uM incubated for 48 hrs by sulforhodamine B assay relative to control
Summary of the method: (§2)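 Submitted to the NCI Developmental Therapeutics Program for the NCI60 human tumour cell line panel. First screen at a single 10 µM concentration. Read-out is growth relative to untreated control cells set at 100%.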

NCI-H226 = assay: Growth inhibition of human NCI-H226 cells assessed as cell growth at 10 uM incubated for 48 hrs by sulforhodamine B assay relative to control; summary of the method: as §2
Hs-578T = assay: Growth inhibition of human Hs-578T cells assessed as cell growth at 10 uM incubated for 48 hrs by sulforhodamine B assay relative to control; summary of the method: as §2
786-0 = assay: Growth inhibition of human 786-0 cells assessed as cell growth at 10 uM incubated for 48 hrs by sulforhodamine B assay relative to control
Summary of the method: (§3)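 NCI Developmental Therapeutics Program NCI60 panel. Compounds that were active in the 10 µM one-dose screen went on to dose–response testing. Growth at each concentration is expressed relative to untreated control (100%). GI50 (concentration giving 50% of maximal inhibition of proliferation) and TGI (concentration giving total growth inhibition) were derived from the curves.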

SF-539 = assay: Growth inhibition of human SF-539 cells assessed as cell growth at 10 uM incubated for 48 hrs by sulforhodamine B assay relative to control; summary of the method: as §1
SN12C = assay: Growth inhibition of human SN12C cells assessed as cell growth at 10 uM incubated for 48 hrs by sulforhodamine B assay relative to control; summary of the method: as §1
HL-60(TB) = assay: Growth inhibition of human HL-60(TB) cells assessed as cell growth at 10 uM incubated for 48 hrs by sulforhodamine B assay relative to control
Summary of the method: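 Screened by the NCI Developmental Therapeutics Program on its panel of 60 human tumour cell lines. Compounds were first tested at a single 10 µM dose, and compounds active there went to dose-response curves. Growth is expressed relative to untreated control (100%). GI50 (50% of maximal proliferation inhibition) and TGI (total growth inhibition) were derived from the dose-response data.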

SW-620 = assay: Growth inhibition of human SW-620 cells assessed as cell growth at 10 uM incubated for 48 hrs by sulforhodamine B assay relative to control; summary of the method: as §1
OVCAR-5 = assay: Growth inhibition of human OVCAR-5 cells assessed as cell growth at 10 uM incubated for 48 hrs by sulforhodamine B assay relative to control; summary of the method: as §1
MOLT-4 = assay: Growth inhibition of human MOLT-4 cells assessed as cell growth at 10 uM incubated for 48 hrs by sulforhodamine B assay relative to control; summary of the method: as §2
SK-MEL-5 = assay: Growth inhibition of human SK-MEL-5 cells assessed as cell growth at 10 uM incubated for 48 hrs by sulforhodamine B assay relative to control; summary of the method: as §1
RXF 393 = assay: Growth inhibition of human RXF 393 cells assessed as cell growth at 10 uM incubated for 48 hrs by sulforhodamine B assay relative to control; summary of the method: as §1
HCC 2998 = assay: Growth inhibition of human HCC 2998 cells assessed as cell growth at 10 uM incubated for 48 hrs by sulforhodamine B assay relative to control; summary of the method: as §3
Malme-3M = assay: Growth inhibition of human Malme-3M cells assessed as cell growth at 10 uM incubated for 48 hrs by sulforhodamine B assay relative to control; summary of the method: as §2
SR = assay: Growth inhibition of human SR cells assessed as cell growth at 10 uM incubated for 48 hrs by sulforhodamine B assay relative to control; summary of the method: as §1
MCF7 = assay: Growth inhibition of human MCF7 cells assessed as cell growth at 10 uM incubated for 48 hrs by sulforhodamine B assay relative to control; summary of the method: as §2
MDA-MB-435 = assay: Growth inhibition of human MDA-MB-435 cells assessed as cell growth at 10 uM incubated for 48 hrs by sulforhodamine B assay relative to control; summary of the method: as §2
KM12 = assay: Growth inhibition of human KM12 cells assessed as cell growth at 10 uM incubated for 48 hrs by sulforhodamine B assay relative to control; summary of the method: as §2
DU-145 = assay: Growth inhibition of human DU-145 cells assessed as cell growth at 10 uM incubated for 48 hrs by sulforhodamine B assay relative to control; summary of the method: as §3
ACHN = assay: Growth inhibition of human ACHN cells assessed as cell growth at 10 uM incubated for 48 hrs by sulforhodamine B assay relative to control
Summary of the method: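 NCI Developmental Therapeutics Program NCI60 human tumour cell line panel, one-dose primary screen with every compound at 10 µM. Growth is expressed as % of untreated control cells (100%).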

T47D = assay: Growth inhibition of human T47D cells assessed as cell growth at 10 uM incubated for 48 hrs by sulforhodamine B assay relative to control; summary of the method: as §1
HCT-116 = assay: Growth inhibition of human HCT-116 cells assessed as cell growth at 10 uM incubated for 48 hrs by sulforhodamine B assay relative to control; summary of the method: as §2
MDA-MB-468 = assay: Growth inhibition of human MDA-MB-468 cells assessed as cell growth at 10 uM incubated for 48 hrs by sulforhodamine B assay relative to control; summary of the method: as §2
NCI-H322M = assay: Growth inhibition of human NCI-H322M cells assessed as cell growth at 10 uM incubated for 48 hrs by sulforhodamine B assay relative to control; summary of the method: as §2
NCI/ADR-RES = assay: Growth inhibition of human NCI/ADR-RES cells assessed as cell growth at 10 uM incubated for 48 hrs by sulforhodamine B assay relative to control; summary of the method: as §2
LOX IMVI = assay: Growth inhibition of human LOX IMVI cells assessed as cell growth at 10 uM incubated for 48 hrs by sulforhodamine B assay relative to control; summary of the method: as §2
SF-295 = assay: Growth inhibition of human SF-295 cells assessed as cell growth at 10 uM incubated for 48 hrs by sulforhodamine B assay relative to control; summary of the method: as §1
RPMI-8226 = assay: Growth inhibition of human RPMI-8226 cells assessed as cell growth at 10 uM incubated for 48 hrs by sulforhodamine B assay relative to control; summary of the method: as §1

SMILES	growth at 10 µM (OVCAR-3) [%]	growth at 10 µM (UO-31) [%]	growth at 10 µM (OVCAR-4) [%]	growth at 10 µM (PC-3) [%]	growth at 10 µM (SK-MEL-28) [%]	growth at 10 µM (NCI-H460) [%]	growth at 10 µM (NCI-H226) [%]	growth at 10 µM (Hs-578T) [%]	growth at 10 µM (786-0) [%]	growth at 10 µM (SF-539) [%]	growth at 10 µM (SN12C) [%]	growth at 10 µM (HL-60(TB)) [%]	growth at 10 µM (SW-620) [%]	growth at 10 µM (OVCAR-5) [%]	growth at 10 µM (MOLT-4) [%]	growth at 10 µM (SK-MEL-5) [%]	growth at 10 µM (RXF 393) [%]	growth at 10 µM (HCC 2998) [%]	growth at 10 µM (Malme-3M) [%]	growth at 10 µM (SR) [%]	further results
COc1ccc(-c2ccn(S(=O)(=O)c3ccc(C)cc3)n2)cc1	89.3	75.9	62	81.2	103	81	68.5	96	83	97	86.9	114	90.2	112	95.2	68.3	86.3	86.9	88.4	79.2	growth at 10 µM (MCF7): 88.3%; growth at 10 µM (MDA-MB-435): 94.1%; growth at 10 µM (KM12): 89.7%; growth at 10 µM (DU-145): 93.7%; growth at 10 µM (ACHN): 91.6%; growth at 10 µM (T47D): 48%; growth at 10 µM (HCT-116): 73.5%; growth at 10 µM (MDA-MB-468): 46.1%; growth at 10 µM (NCI-H322M): 96.7%; growth at 10 µM (NCI/ADR-RES): 78.7%; growth at 10 µM (LOX IMVI): 84.2%; growth at 10 µM (SF-295): 78.5%; growth at 10 µM (RPMI-8226): 69%
CCc1cccc(C)c1NC(=O)c1sc2nc3c(cc2c1N)C(=O)CCC3	-26	29	28	23.3	39	4	49	24.8	28	-27	30	-30	23	28	17.9	-10	4	10.2	48	2.24	growth at 10 µM (MCF7): 13%; growth at 10 µM (MDA-MB-435): -36%; growth at 10 µM (KM12): 14%; growth at 10 µM (DU-145): 14.2%; growth at 10 µM (ACHN): 22%; growth at 10 µM (T47D): 24.4%; growth at 10 µM (HCT-116): 17%; growth at 10 µM (MDA-MB-468): 9%; growth at 10 µM (NCI-H322M): 32%; growth at 10 µM (NCI/ADR-RES): -3%; growth at 10 µM (LOX IMVI): 36%; growth at 10 µM (SF-295): 2%; growth at 10 µM (RPMI-8226): -20%
